Results on 13 molecules are retold here after ChEMBL document CHEMBL3352176, “Synthesis and evaluation of novel dapsone-thalidomide hybrids for the treatment of type 2 leprosy reactions” (Bioorg Med Chem Lett, 2014).

Usually inhibition stands for how much of the control response was suppressed.

Where only a bound is given, the exact number is not on record here.

The subject of data set [1] is Salmonella typhimurium. Description: Genotoxicity in Salmonella typhimurium TA100 at 1.25 ug/plate assessed as number of revertants per plate in presence of S9 liver extract (reference value: 128.9 +/- 7.3 no unit). The following applies: salmonella enterica subsp. enterica serovar typhimurium. It is filed as toxicity, organism-based, Liver S9 fraction.
Data set [2] deals with L929. Description: Antiinflammatory activity against mouse L929 cells assessed as inhibition of LPS-induced TNFalpha production at 15.625 uM after 48 hrs. The class given is functional. The following applies: L929, 48 h. The gist of the method: (§1)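 Mouse L929 fibroblasts were stimulated with lipopolysaccharide and exposed to compounds at 15.62 µM and 125 µM. TNFα was quantified in culture supernatants in pg/mL and expressed as percent decrease versus stimulated cells. Thalidomide served as the reference control.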

Data set [3] deals with L929. Put plainly: Antiinflammatory activity against mouse L929 cells assessed as inhibition of LPS-induced TNFalpha production after 48 hrs. The class given is functional, cell-based. In short, it runs like this: as §1
A further data set concerns Mus musculus. Description: Antinociceptive effect in mouse assessed as inhibition of acetic acid-induced abdominal constriction at 100 uM/kg, po. It is filed as functional, Abdomen.
The nature of data set [4]: Cytotoxicity against mouse L929 cells assessed as cell viability up to 150 uM. It is filed as cell-based. The following applies: read-out: Activity.
Data set [5] has as its system L929. Description: Antiinflammatory activity against mouse L929 cells assessed as inhibition of LPS-induced TNFalpha production at 125 uM after 48 hrs. The class given is functional. The following applies: L929, 48 h. The gist of the method: as §1
Data set [6] concerns Salmonella typhimurium. Description: Genotoxicity in Salmonella typhimurium TA100 assessed as mutagenic index at 8 umol/plate. The class given is toxicity, organism-based. The following applies: salmonella enterica subsp. enterica serovar typhimurium.
The test system of data set [7] is Salmonella typhimurium. Description: Genotoxicity in Salmonella typhimurium TA100 assessed as mutagenic index at 4 umol/plate in presence of S9 liver extract. The following applies: salmonella enterica subsp. enterica serovar typhimurium. The class given is toxicity, organism-based, Liver S9 fraction.
Another data set concerns Mycobacterium leprae. Put plainly: Antimycobacterial activity against Mycobacterium leprae inoculated in mouse model assessed as mean number of bacilli at 200 mg/kg, po 5 days/week for 4 weeks (reference value: 3.56 x 10^6 cells). The class given is functional.
For data set [8], the system named is Salmonella typhimurium. Put plainly: Genotoxicity in Salmonella typhimurium TA102 assessed as mutagenic index at 4 umol/plate in presence of S9 liver extract. It is filed as toxicity, organism-based, Liver S9 fraction. The following applies: salmonella enterica subsp. enterica serovar typhimurium.
Data set [9] relates to Salmonella typhimurium. Description: Genotoxicity in Salmonella typhimurium TA102 assessed as mutagenic index at 8 umol/plate. The class given is toxicity, organism-based. The following applies: salmonella enterica subsp. enterica serovar typhimurium.
The test system of data set [10] is Salmonella typhimurium. Put plainly: Genotoxicity in Salmonella typhimurium TA102 assessed as mutagenic index at 16 umol/plate. It is filed as toxicity, organism-based. The following applies: salmonella enterica subsp. enterica serovar typhimurium.
The test system of data set [11] is Salmonella typhimurium. Description: Genotoxicity in Salmonella typhimurium TA100 assessed as mutagenic index at 2 umol/plate in presence of S9 liver extract. The class given is toxicity, organism-based, Liver S9 fraction. The following applies: salmonella enterica subsp. enterica serovar typhimurium.
Data set [12] relates to Salmonella typhimurium. Put plainly: Genotoxicity in Salmonella typhimurium TA100 assessed as mutagenic index at 16 umol/plate in presence of S9 liver extract. The class given is toxicity, organism-based, Liver S9 fraction. The following applies: salmonella enterica subsp. enterica serovar typhimurium.
Data set [13] deals with Salmonella typhimurium. Description: Genotoxicity in Salmonella typhimurium TA102 assessed as mutagenic index at 2 umol/plate. The class given is toxicity, organism-based. The following applies: salmonella enterica subsp. enterica serovar typhimurium.
The test system of data set [14] is Salmonella typhimurium. Put plainly: Genotoxicity in Salmonella typhimurium TA102 assessed as mutagenic index at 8 umol/plate in presence of S9 liver extract. The class given is toxicity, organism-based, Liver S9 fraction. The following applies: salmonella enterica subsp. enterica serovar typhimurium.
Data set [15] concerns Salmonella typhimurium. Put plainly: Genotoxicity in Salmonella typhimurium TA100 assessed as mutagenic index at 8 umol/plate in presence of S9 liver extract. The class given is toxicity, organism-based, Liver S9 fraction. The following applies: salmonella enterica subsp. enterica serovar typhimurium.
In data set [16] the test system is Salmonella typhimurium. Put plainly: Genotoxicity in Salmonella typhimurium TA102 assessed as mutagenic index at 32 umol/plate. It is filed as toxicity, organism-based. The following applies: salmonella enterica subsp. enterica serovar typhimurium.
In data set [17] the test system is Salmonella typhimurium. Put plainly: Genotoxicity in Salmonella typhimurium TA100 assessed as mutagenic index at 4 umol/plate. The class given is toxicity, organism-based. The following applies: salmonella enterica subsp. enterica serovar typhimurium.
Data set [18] concerns Salmonella typhimurium. Put plainly: Genotoxicity in Salmonella typhimurium TA100 assessed as mutagenic index at 2 umol/plate. It is filed as toxicity, organism-based. The following applies: salmonella enterica subsp. enterica serovar typhimurium.
The test system of data set [19] is Salmonella typhimurium. Put plainly: Genotoxicity in Salmonella typhimurium TA100 assessed as mutagenic index at 32 umol/plate. It is filed as toxicity, organism-based. The following applies: salmonella enterica subsp. enterica serovar typhimurium.
In data set [20] the test system is Salmonella typhimurium. Description: Genotoxicity in Salmonella typhimurium TA102 assessed as mutagenic index at 16 umol/plate in presence of S9 liver extract. The following applies: salmonella enterica subsp. enterica serovar typhimurium. The class given is toxicity, organism-based, Liver S9 fraction.
For data set [21], the system named is Salmonella typhimurium. Put plainly: Genotoxicity in Salmonella typhimurium TA102 assessed as mutagenic index at 32 umol/plate in presence of S9 liver extract. It is filed as toxicity, organism-based, Liver S9 fraction. The following applies: salmonella enterica subsp. enterica serovar typhimurium.
For data set [22], the system named is Salmonella typhimurium. Description: Genotoxicity in Salmonella typhimurium TA102 assessed as mutagenic index at 4 umol/plate. It is filed as toxicity, organism-based. The following applies: salmonella enterica subsp. enterica serovar typhimurium.
In data set [23] the test system is Salmonella typhimurium. Put plainly: Genotoxicity in Salmonella typhimurium TA102 assessed as mutagenic index at 2 umol/plate in presence of S9 liver extract. It is filed as toxicity, organism-based, Liver S9 fraction. The following applies: salmonella enterica subsp. enterica serovar typhimurium.
The test system of data set [24] is Salmonella typhimurium. Description: Genotoxicity in Salmonella typhimurium TA100 assessed as mutagenic index at 16 umol/plate. It is filed as toxicity, organism-based. The following applies: salmonella enterica subsp. enterica serovar typhimurium.
The subject of data set [25] is Salmonella typhimurium. Description: Genotoxicity in Salmonella typhimurium TA100 assessed as mutagenic index at 32 umol/plate in presence of S9 liver extract. It is filed as toxicity, organism-based, Liver S9 fraction. The following applies: salmonella enterica subsp. enterica serovar typhimurium.
Data set [26] has as its system Salmonella typhimurium. Put plainly: Genotoxicity in Salmonella typhimurium TA102 at 3 ug/plate assessed as number of revertants per plate (reference value: 301 +/- 5.2 no unit). The class given is toxicity, organism-based. The following applies: salmonella enterica subsp. enterica serovar typhimurium.

As for `Nc1ccc2cc3ccccc3cc2c1` [2-AMINOANTHRACENE], the Activity with Salmonella typhimurium [1] stood at 2540.
As for `O=C1c2ccccc2C(=O)N1c1ccc(S(=O)(=O)Nc2ccccn2)cc1`, in the data set with L929 [2], the inhibition at 15.625 µM was 26.5%. Further, the inhibition entry in the data set with L929 [3] is “Dose-dependent effect”. Moreover, the “inhibition (INH)” value in the data set with Mus musculus is given as 49.8%. Moreover, the viability in data set [4] was over 90%. In the data set on L929 [5], the inhibition at 125 µM is 66.6%.
Consider `N=C(N)NS(=O)(=O)c1ccc(N2C(=O)c3ccccc3C2=O)cc1`, for which, in the data set with L929 [2], the inhibition at 15.625 µM was 0%. Further, the inhibition result in the data set with L929 [3] was “Dose-dependent effect”. For the same molecule, the “inhibition (INH)” value in the data set with Mus musculus is listed as 29.63%. Besides, in [4], the viability was over 90%. For the same molecule, in the data set on L929 [5], the inhibition at 125 µM worked out at 7.24%.
For `Cc1cc(C)nc(NS(=O)(=O)c2ccc(N3C(=O)c4ccccc4C3=O)cc2)n1`, in that order: 53.9%, “Dose-dependent effect”, 27.37%, over 90% and 81.3%.
Regarding `Cc1cc(NS(=O)(=O)c2ccc(N3C(=O)c4ccccc4C3=O)cc2)no1`, in the data set with L929 [2], the inhibition at 15.625 µM came out at 16.2%. The inhibition result in the data set with L929 [3] was “Dose-dependent effect”. In the data set on Mus musculus, the “inhibition (INH)” value was 17.9%. Besides, the viability in data set [4] was over 90%. Besides, the inhibition at 125 µM in the data set on L929 [5] worked out at 34.1%.
For `COc1cnc(NS(=O)(=O)c2ccc(N3C(=O)c4ccccc4C3=O)cc2)nc1`, in the data set on L929 [2], the inhibition at 15.625 µM is 73.5%. Also, the inhibition result in the data set on L929 [3] is “Dose-dependent effect”. Also, the “inhibition (INH)” value with Mus musculus came to 27.57%. For the same molecule, in data set [4], the viability is over 90%. Besides, in the data set on L929 [5], the inhibition at 125 µM turned out to be 80.8%.
Consider `O=C1c2ccccc2C(=O)N1c1ccc(S(=O)(=O)Nc2ncccn2)cc1`, for which, in the data set on L929 [2], the inhibition at 15.625 µM is 33.7%. Besides, in the data set with L929 [3], the inhibition result was “Dose-dependent effect”. Moreover, in the data set with Mus musculus, the “inhibition (INH)” value was determined as 39.1%. Besides, the viability in data set [4] is over 90%. Besides, the inhibition at 125 µM in the data set with L929 [5] is 79.3%.
With `Nc1ccc(NS(=O)(=O)c2ccc(N3C(=O)c4ccccc4C3=O)cc2)cc1`, in the data set with L929 [2], the inhibition at 15.625 µM amounted to 28.8%. The inhibition result in the data set with L929 [3] is “Dose-dependent effect”. In the data set with Mus musculus, the “inhibition (INH)” value was 35.2%. For the same molecule, the viability in data set [4] was over 90%. Besides, the inhibition at 125 µM in the data set on L929 [5] was 40.6%.
For `Cc1ccnc(NS(=O)(=O)c2ccc(N3C(=O)c4ccccc4C3=O)cc2)n1`, the Activity with Salmonella typhimurium [6] was 1.33; in the data set with Salmonella typhimurium [7], 1.21; with Mycobacterium leprae it was 2500000; with Salmonella typhimurium [8], 1.17; in the data set with Salmonella typhimurium [9], 1.26; in the data set on Salmonella typhimurium [10] it was 1.36. For the same molecule, the Activity is on record as 1.08 in the data set on Salmonella typhimurium [11]; 1.64 with Salmonella typhimurium [12]; 1.08 in the data set with Salmonella typhimurium [13]; 1.24 in the data set on Salmonella typhimurium [14]; 1.33 in the data set with Salmonella typhimurium [15]; 1.4 in the data set on Salmonella typhimurium [16]. Moreover, the Activity with Salmonella typhimurium [17] was determined as 1.19; in the data set with Salmonella typhimurium [18], 1.07; in the data set on Salmonella typhimurium [19], 1.59; with Salmonella typhimurium [20], 1.31; with Salmonella typhimurium [21], 1.38; in the data set with Salmonella typhimurium [22], 1.22. In addition, the Activity in the data set with Salmonella typhimurium [23] stood at 1.07; in the data set with Salmonella typhimurium [24], 1.61; in the data set on Salmonella typhimurium [25], 1.59. Moreover, the inhibition at 15.625 µM in the data set on L929 [2] worked out at 86.3%. In addition, the inhibition entry in the data set with L929 [3] is “Dose-dependent effect”. Besides, in the data set with Mus musculus, the “inhibition (INH)” value was 34.15%. Further, the viability in data set [4] was over 90%. Also, the inhibition at 125 µM with L929 [5] turned out to be 87.8%.
For `Cc1c(N(C)CS(=O)(=O)O)c(=O)n(-c2ccccc2)n1C` [METAMIZOLE], in the data set with Mus musculus, the “inhibition (INH)” value stood at 33.5%.
`COc1cccc2c1C(=O)c1c(O)c3c(c(O)c1C2=O)C[C@@](O)(C(C)=O)C[C@@H]3O[C@H]1C[C@H](N)[C@H](O)[C@H](C)O1` [DAUNORUBICIN]: the Activity in the data set on Salmonella typhimurium [26] worked out at 902.
Take `O=C1CCC(N2C(=O)c3ccccc3C2=O)C(=O)N1` (stereo not drawn) [THALIDOMIDE]: the Activity in the data set with Mycobacterium leprae was found to be 4600000. Besides, in the data set on L929 [2], the inhibition at 15.625 µM is 35.4%. For the same molecule, the “inhibition (INH)” value with Mus musculus was 42.2%. In the data set with L929 [5], the inhibition at 125 µM amounted to 42.8%.
On to `NS(=O)(=O)c1ccc(N2C(=O)c3ccccc3C2=O)cc1`, for which the inhibition at 15.625 µM in the data set on L929 [2] was found to be 53%. Moreover, the inhibition result in the data set with L929 [3] was “Dose-dependent effect”. For the same molecule, the “inhibition (INH)” value in the data set on Mus musculus stood at 26.75%. For the same molecule, in [4], the viability is over 90%. In addition, the inhibition at 125 µM in the data set on L929 [5] is 70.7%.
